Assay results from paper PMC3016154 (Journal of biomolecular screening, 2010).

Assays:
EAAT2 = conditions: cited from earlier work
[1] = system: EAAT2 protein expression (human EAAT2 transcripts with the 1091-nucleotides 5′ UTR); assay: Cell-based ELISA for EAAT2 protein expression in PA-EAAT2 cells; conditions: retinoic acid 1.5 μg/mL, 384-well format, vs DMSO
In short: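 PA-EAAT2 cells at 8000/well, grown 36 h in 2% FBS DMEM with geneticin, then switched to serum-free DMEM/geneticin and exposed 72 h (0.20% DMSO final). Fixed 2 h in 4% formaldehyde; peroxide quench, milk block; rabbit anti-EAAT2 1:2000 overnight at 4°C, HRP anti-rabbit 1:6000 for 2 h; chemiluminescence read at 40 min. % activation vs DMSO wells; EC50 from 12-point 3-fold series, […], quadruplicate.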

EAAT2 protein expression = conditions: mice, intraperitoneal injection; cited from earlier work

Question: With `C[C@]12C[C@H](O)[C@H]3[C@@H](CCC4=CC(=O)CC[C@@]43C)[C@@H]1CC[C@@H]2C(=O)CO` [corticosterone] as the compound, how does the “translational activator of EAAT2” value (EAAT2) read?
Answer: translational activator of EAAT2

Question: For `CC1=C(/C=C/C(C)=C/C=C/C(C)=C/C(=O)O)C(C)(C)CCC1` [retinoic acid], which “PA-EAAT2 cell signal increase” value [1] is on record?
Answer: 2- to 3.5 fold

Question: With `CO/N=C(\C(=O)N[C@@H]1C(=O)N2C(C(=O)O)=C(CSc3nc(=O)c(=O)[nH]n3C)CS[C@H]12)c1csc(N)n1` [ceftriaxone, Ceftriaxone] as the compound, how does the “induction of EAAT2 protein expression or glutamate uptake activity” value (EAAT2 protein expression) read?
Answer: only slightly induces
